PubChem BioAssay
The source made the active and inactive calls.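 How the source made its calls, unless noted: active means potentiation averaged over duplicate wells exceeding buffer-only control mean by more than 3 SD; inactive means the rest.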

Legend:
[1] = thallium flux activation in parental CHO cells, counter-screen for KCNQ1 potentiator project (AID 493006;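 active means duplicate-averaged activation above buffer control mean plus 5 SD of those controls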;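 on activation: fluorescence ratio of max minus min over baseline after K+ and Tl+ depolarization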); conditions: parental CHO-K1 cells, FluxOR thallium flux, at 10 µM; active compounds read high
Outline: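 Material: untransfected host CHO-K1 cells with FluxOR thallium dye. Timing: overnight 37 °C plating, 90 min RT dye, 20 min compound. Detection: kinetic FluxOR fluorescence, 10 s baseline, 110 s after stimulus. Read-out basis: max-minus-min fluorescence over baseline, percent of buffer-to-R-L3 span. Replicates: duplicate wells per compound, percent values averaged.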

[2] = biological target: Potassium voltage-gated channel subfamily KQT member 1 (Homo sapiens) (UniProt P51787); assay: KCNQ1 potassium channel potentiators, confirmation, FluxOR thallium flux, CHO cells, duplicates (AID 493007); conditions: KCNQ1 cell line, FluxOR thallium flux fluorescence, at 10 µM; active compounds read high, % of reference activator effect, buffer zero;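 on outcome: cells depolarized by a potassium plus thallium sulfate stimulus after compound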
Outline: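 Test system – KCNQ1-expressing CHO cell line · Incubation – FluxOR dye loading 90 min, compound exposure 20 min, room temperature · Detection – FluxOR Tl+ flux fluorescence, 10 s baseline plus 110 s recording · Controls – buffer-only wells as 0% and R-L3 activator as 100%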

[3] = biological target: Potassium voltage-gated channel subfamily KQT member 2 (Rattus norvegicus) (UniProt O88943); assay: rat KCNQ2 channel potentiation, selectivity assay for KCNQ1 potentiator project, KCNQ2-CHO-K1 cells (AID 493009;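 active means mean duplicate potentiation above the buffer control mean plus 5 SD of buffer wells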;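 further: assay conditions were tuned for KCNQ1 rather than KCNQ2 modulators; signal is max minus min fluorescence divided by baseline after thallium stimulus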); conditions: FluxOR thallium flux fluorescence, at 10 µM; active compounds read high, scaled: buffer 0, activator control 100
[4] = biological target: Potassium voltage-gated channel subfamily KQT member 1 (Homo sapiens) (UniProt P51787); assay: KCNQ1 channel current potentiators, confirmation, orthogonal assay for KCNQ1 potentiator project, IonWorks patch clamp, KCNQ1-CHO cells (AID 493184;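 active means current rise at least 3 SD above the untreated control mean in each of two repeat wells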); conditions: automated patch clamp current, at 10 µM; active compounds read high
Outline: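 Read-out: Percent current increase versus pre-compound level | Assay system: CHO cells carrying KCNQ1 | Measured by: Automated perforated-patch electrophysiology | Medium: External bath solution at pH 7.4 | Dosing: One dose, 10 µM final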

[5] = biological target: Potassium voltage-gated channel subfamily E member 1 (Homo sapiens) + Potassium voltage-gated channel subfamily KQT member 1 (Homo sapiens) (UniProt P15382+P51787); assay: KCNQ1/KCNE1 complex potentiators, confirmation, selectivity assay for KCNQ1 potentiator project, thallium flux, CHO-K1 KCNQ1/E1 cells (AID 493186;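 active means mean duplicate activation above the buffer control mean plus 5 SD of those controls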); conditions: FluxOR thallium flux, at 10 µM; active compounds read high
Outline: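 Test system: CHO-K1 cells with KCNQ1/E1; dosing: one test concentration; signal: FluxOR Tl+ flux fluorescence, kinetic read; incubation: 90-min dye loading then 20-min compound exposure, both at room temperature; read-out basis: percent of R-L3 effect over buffer; replication: duplicate wells per compound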

Potassium voltage-gated channel subfamily KQT member 2 (Rattus norvegicus), sequence (O88943 whole entry, looked up): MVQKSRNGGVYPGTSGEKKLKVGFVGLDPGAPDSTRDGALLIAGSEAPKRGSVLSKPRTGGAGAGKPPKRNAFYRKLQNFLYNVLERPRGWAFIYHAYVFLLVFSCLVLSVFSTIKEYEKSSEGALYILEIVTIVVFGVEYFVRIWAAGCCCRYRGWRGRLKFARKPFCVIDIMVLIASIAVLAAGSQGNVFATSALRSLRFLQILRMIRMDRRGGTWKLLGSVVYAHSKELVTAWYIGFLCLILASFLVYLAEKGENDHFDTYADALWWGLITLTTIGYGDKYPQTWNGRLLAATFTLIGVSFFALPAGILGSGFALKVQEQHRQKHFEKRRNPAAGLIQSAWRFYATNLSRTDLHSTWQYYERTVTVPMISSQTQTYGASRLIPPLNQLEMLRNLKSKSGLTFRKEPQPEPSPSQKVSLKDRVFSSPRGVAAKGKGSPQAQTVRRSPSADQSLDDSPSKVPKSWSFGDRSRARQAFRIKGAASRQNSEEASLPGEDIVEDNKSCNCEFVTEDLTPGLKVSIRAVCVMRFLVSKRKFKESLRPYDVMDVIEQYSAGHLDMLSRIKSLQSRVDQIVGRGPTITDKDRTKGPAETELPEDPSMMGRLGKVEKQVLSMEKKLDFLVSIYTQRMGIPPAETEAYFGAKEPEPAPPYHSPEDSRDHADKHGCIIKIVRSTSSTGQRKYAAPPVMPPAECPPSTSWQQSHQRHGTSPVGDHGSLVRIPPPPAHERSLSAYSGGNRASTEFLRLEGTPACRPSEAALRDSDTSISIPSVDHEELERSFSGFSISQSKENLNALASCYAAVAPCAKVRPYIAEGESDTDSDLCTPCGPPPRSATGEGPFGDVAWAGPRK
Potassium voltage-gated channel subfamily E member 1 (Homo sapiens) + Potassium voltage-gated channel subfamily KQT member 1 (Homo sapiens), sequence (P51787 whole entry, looked up): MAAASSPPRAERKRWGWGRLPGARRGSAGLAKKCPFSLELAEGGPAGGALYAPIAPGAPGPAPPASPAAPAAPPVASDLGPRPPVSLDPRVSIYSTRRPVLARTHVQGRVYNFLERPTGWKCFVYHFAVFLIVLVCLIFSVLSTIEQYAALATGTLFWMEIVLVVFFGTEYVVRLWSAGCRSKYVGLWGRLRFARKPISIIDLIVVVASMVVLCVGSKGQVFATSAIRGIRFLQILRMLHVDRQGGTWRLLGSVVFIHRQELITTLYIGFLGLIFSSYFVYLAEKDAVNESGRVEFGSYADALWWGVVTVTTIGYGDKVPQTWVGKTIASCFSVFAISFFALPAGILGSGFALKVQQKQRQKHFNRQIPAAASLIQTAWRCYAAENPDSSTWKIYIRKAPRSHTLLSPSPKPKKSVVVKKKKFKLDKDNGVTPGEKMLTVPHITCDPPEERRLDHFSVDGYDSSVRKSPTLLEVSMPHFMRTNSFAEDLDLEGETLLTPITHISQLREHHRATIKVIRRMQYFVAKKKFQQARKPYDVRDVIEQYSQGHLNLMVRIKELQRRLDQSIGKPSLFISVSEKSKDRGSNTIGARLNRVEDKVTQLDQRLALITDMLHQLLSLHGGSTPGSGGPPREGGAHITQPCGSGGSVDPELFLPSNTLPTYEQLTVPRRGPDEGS
Potassium voltage-gated channel subfamily KQT member 1 (Homo sapiens), sequence (P51787 whole entry, looked up): as above

O=C(O)c1ccc2c(c1)C(=O)N(Cc1ccccc1)C2=O
inactive: outcome [1] | outcome [2] | outcome [3] | outcome [4]

O=C(N/N=C1/C(=O)c2cccc3cccc1c23)c1ccc(Cl)cc1
active: activation [1] 145% | potentiation [2] 83.5%
inactive: outcome [3] | outcome [4]

COc1ccc(NC(=O)C(=O)NNC(=O)c2cccs2)cc1
active: activation [1] 177% | potentiation [2] 24.5% | potentiation [3] 187%
inactive: outcome [4]

O=S(=O)(CC(CN1CCCC1)N1CCCC1)c1ccc2ccccc2c1 (stereo not given)
inactive: outcome [1] | outcome [2] | outcome [3] | outcome [4]

CC(NC(=O)CS(=O)(=O)c1ccccc1)c1ccccc1 (stereo not given)
inactive: outcome [1] | outcome [2] | outcome [3] | outcome [4]

O=C(COC(=O)C12CC3CC(CC(C3)C1)C2)NCCCc1ccccc1
inactive: outcome [1] | outcome [2] | outcome [3] | outcome [4]

CCOC(=O)c1c(NC(=S)NCc2ccccc2)sc2c1CCN(C(=O)OCC)C2
inactive: outcome [1] | outcome [2] | outcome [3] | outcome [4]

CC1CN(C(=S)NC(=O)c2ccco2)CC(C)O1 (stereo not given)
inactive: outcome [1] | outcome [2] | outcome [3] | outcome [4] | outcome [5]

Cc1ccccc1C(=O)NC1CC(C)(C)NC(C)(C)C1
inactive: outcome [1] | outcome [2] | outcome [3] | outcome [4]

N=c1sccn1CC(=O)Nc1ccc(S(=O)(=O)N2CCOCC2)cc1
inactive: outcome [1] | outcome [2] | outcome [3] | outcome [4] | outcome [5]

Cc1noc(C)c1S(=O)(=O)Nc1ccc(C#N)cc1
inactive: outcome [1] | outcome [2] | outcome [3] | outcome [4]

CC1CC(=S)Nc2ccccc2N1C(=O)Nc1ccccc1 (stereo not given)
inactive: outcome [1] | outcome [2] | outcome [3] | outcome [4] | outcome [5]

CCn1nc(C)c(NC(=O)c2cnn3c(C(F)F)cc(-c4ccccc4)nc23)c1C
inactive: outcome [1] | outcome [2] | outcome [3] | outcome [4]

S=c1[nH]nc(-c2ccc(Cl)cc2)n1/N=C/C=C/c1ccco1
inactive: outcome [3] | outcome [4]
active: activation [1] 159% | potentiation [2] 32%

N#Cc1ccc(Cl)cc1NC(=O)COC(=O)[C@H](CCC(N)=O)NC(=O)c1ccc(F)cc1
inactive: outcome [1] | outcome [2] | outcome [3] | outcome [4] | outcome [5]

N#Cc1ccccc1OCCN1C(=O)c2ccccc2C1=O
inactive: outcome [1] | outcome [2] | outcome [3] | outcome [4] | outcome [5]

CCCCCCCCCCC[N+](C)(C)CC/C=C1/c2ccccc2Sc2ccc(Cl)cc21
inactive: outcome [3] | outcome [4]
active: activation [1] 184% | potentiation [2] 64%

COc1c(Br)cc(/C=N/n2c(-c3ccccc3)n[nH]c2=S)c(O)c1Br
inactive: outcome [1] | outcome [2] | outcome [3] | outcome [4] | outcome [5]

Cc1ccc(S(=O)(=O)/N=C(\N)Nc2nc(C)c3ccccc3n2)cc1
inactive: outcome [1] | outcome [2] | outcome [3] | outcome [4] | outcome [5]

S=C(N/N=C/c1cccc2ccccc12)Nc1cccc(Cl)c1
inactive: outcome [1] | outcome [3] | outcome [4] | outcome [5]
active: potentiation [2] 59.5%

O=C(c1ccc(S(=O)(=O)N2CCCC2)cc1)N1CCN(c2cccc(Cl)c2)CC1
inactive: outcome [1] | outcome [2] | outcome [3] | outcome [4]

Cc1ccc(C(=O)N/N=C(/CC(=O)c2cccs2)C(F)(F)F)cc1
inactive: outcome [4]
active: activation [1] 234% | potentiation [2] 66.5% | potentiation [3] 246%

CC(Sc1cccc[n+]1[O-])c1ccccc1 (stereo not given)
inactive: outcome [1] | outcome [2] | outcome [3] | outcome [4] | outcome [5]

CCOC(=O)c1[nH]c2cc(OC)c(OC)cc2c1NC(=O)CN(C)C1CCCCC1
inactive: outcome [1] | outcome [3] | outcome [4] | outcome [5]
active: potentiation [2] 18%

CCOC(=O)c1c(N)sc(C(C)=O)c1C
inactive: outcome [1] | outcome [2] | outcome [3] | outcome [4] | outcome [5]

Cc1ccc(NC(=S)NC(=O)c2cncc(Br)c2)cc1Cl
active: activation [1] 323% | potentiation [2] 246% | potentiation [3] 449%
inactive: outcome [4]

Cc1ccc(C)c(N(CC(=O)NC2CCCC2)C(=O)CCC(=O)Nc2nccs2)c1
inactive: outcome [1] | outcome [2] | outcome [3] | outcome [4]

CCn1c(SCC(=O)Nc2ccccc2F)nnc1-c1cnccn1
inactive: outcome [1] | outcome [2] | outcome [3] | outcome [4] | outcome [5]

CCN(c1ccc(NS(=O)(=O)c2cc(Cl)ccc2Cl)cc1)C(C)C
inactive: outcome [1] | outcome [2] | outcome [3] | outcome [4]

COc1cc2c(cc1OC)CN(CCC(=O)c1ccc(Br)cc1)CC2
inactive: outcome [1] | outcome [2] | outcome [3] | outcome [4] | outcome [5]

O=C(Nc1cccnc1)NC1CCCCC1
inactive: outcome [1] | outcome [2] | outcome [3] | outcome [4] | outcome [5]

COc1ccc(-c2cc(-c3ccccc3)c(C#N)c(=S)[nH]2)cc1
inactive: outcome [1] | outcome [2] | outcome [3] | outcome [4] | outcome [5]

COc1ccc(CC(=O)NC(=S)Nc2cccc(C)c2)cc1
inactive: outcome [1] | outcome [2] | outcome [3] | outcome [4] | outcome [5]

Cc1ccc(NC(=S)NC(=O)c2ccc(-c3ccccc3)cc2)c(C)c1
inactive: outcome [1] | outcome [2] | outcome [3] | outcome [4] | outcome [5]

CCOC(=S)NC(=O)c1sc2ccccc2c1Cl
inactive: outcome [4]
active: activation [1] 398% | potentiation [2] 122% | potentiation [3] 404%

CCOC(=O)Nc1ccc2c(c1)N(CCCN(C)C)c1ccccc1CC2
inactive: outcome [1] | outcome [2] | outcome [3] | outcome [4]

Cn1c(=O)c2c3c(sc2n2c(SCC(N)=O)nnc12)CC(C(C)(C)C)CC3 (stereo not given)
inactive: outcome [1] | outcome [2] | outcome [3] | outcome [4]

Cc1ccc(S(=O)(=O)N2CCN(C(=O)c3ccc(Br)o3)CC2)c(C)c1
inactive: outcome [1] | outcome [2] | outcome [3] | outcome [4] | outcome [5]

Cc1ccc(C)c(N2CCN(C(=O)CCS(=O)(=O)c3ccc4c(c3)NC(=O)CO4)CC2)c1
inactive: outcome [1] | outcome [2] | outcome [3] | outcome [4]

C=CCNc1nnc(SCC(=O)N2CCC(C(N)=O)CC2)s1
inactive: outcome [1] | outcome [2] | outcome [3] | outcome [4]

Cc1ccc(-c2csc(NC(=O)Cc3ccc(F)cc3)n2)o1
inactive: outcome [1] | outcome [2] | outcome [3] | outcome [4] | outcome [5]

CCN(C(=O)c1cc2cc3ccc(C)cc3nc2o1)c1ccc(OC)cc1
inactive: outcome [1] | outcome [2] | outcome [3] | outcome [4]

Cc1ccccc1C(OCCN(C)C)C1CCCCC1 (stereo not given)
inactive: outcome [1] | outcome [2] | outcome [3] | outcome [4] | outcome [5]

NC(=O)c1ccsc1NC(=O)COC(=O)Cc1ccsc1
inactive: outcome [1] | outcome [3] | outcome [4] | outcome [5]
active: potentiation [2] 182%

CC(CCc1ccccc1)NC(=O)c1ccccc1C(=O)O (stereo not given)
inactive: outcome [1] | outcome [2] | outcome [3] | outcome [4]

COc1cc(C(=O)NNC(=O)C2CC2)cc(OC)c1OC
inactive: outcome [1] | outcome [2] | outcome [3] | outcome [4]

COc1ccc(-c2csc(N(CCCN(C)C)C(=O)c3ccccc3C)n2)cc1
inactive: outcome [1] | outcome [2] | outcome [3] | outcome [4] | outcome [5]

COc1ccc(-c2nn(-c3ccccc3)cc2C(=O)NC(=S)NNC(=O)c2ccncc2)cc1
inactive: outcome [1] | outcome [3] | outcome [4] | outcome [5]
active: potentiation [2] 17.5%

O=C(NC(=S)Nc1cc(C(F)(F)F)ccc1N1CCOCC1)c1sc2ccccc2c1Cl
inactive: outcome [1] | outcome [2] | outcome [3] | outcome [4] | outcome [5]

CCOc1cc(CN2CCN(C(=O)CC(C)C)CC2)ccc1OC
inactive: outcome [1] | outcome [3] | outcome [4] | outcome [5]
active: potentiation [2] 23.5%

Fc1ccc(/C=N/n2c(C3CCCCC3)n[nH]c2=S)cc1
inactive: outcome [1] | outcome [2] | outcome [3] | outcome [4] | outcome [5]

S=C(Nc1ccccc1)Nc1nc2ccccc2n1CCOc1ccc(Cl)cc1
inactive: outcome [1] | outcome [2] | outcome [3] | outcome [4] | outcome [5]

CCC(C)N(C(=O)COC(=O)c1cc([N+](=O)[O-])ccc1N1CCOCC1)C1CCS(=O)(=O)C1 (stereo not given)
inactive: outcome [1] | outcome [2] | outcome [3] | outcome [4] | outcome [5]

CCCCOC(=O)c1ccc(NC(=S)NC(=O)c2ccco2)cc1
inactive: outcome [1] | outcome [2] | outcome [3] | outcome [4] | outcome [5]

COc1ccc(C(=O)NC(=S)NNC(=O)c2ccc(C)cc2)cc1
inactive: outcome [1] | outcome [4]
active: potentiation [2] 142% | potentiation [3] 250% | activation [5] 62.3%

C/C(=N\Nc1nc2ccccc2s1)c1ccc(Br)s1
inactive: outcome [1] | outcome [2] | outcome [3] | outcome [4] | outcome [5]
